Results from ChEMBL document CHEMBL1649390, “New (RS)-benzoxazepin-purines with antitumour activity: The chiral switch from (RS)-2,6-dichloro-9-[1-(p-nitrobenzenesulfonyl)-1,2,3,5-tetrahydro-4,1-benzoxazepin-3-yl]-9H-purine” (Eur J Med Chem, 2011).

What was measured:
[1] = tested on: MCF7; test: Cytotoxicity against human MCF7 cells expressing wild type p53 and ras mutant […]; assay type: functional, cell-based
[2] = tested on: MCF7; test: Induction of apoptosis in human MCF7 cells assessed as necrotic cells at IC50 concentration after 24 hrs using V-FITC and propidium iodide staining by flow cytometry (reference value: 9.55 +/- 0.21 %); assay type: functional
[3] = Therapeutic index, ratio of IC50 for human MCF10A cells to IC50 for human MCF7 cells expressing wild type p53 and ras mutant; assay type: cell-based; conditions: MCF10A cells versus MCF7 cells (wild type p53, ras mutant), read-out: Ratio IC50
In short: (§1)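 Ratio of IC50 in non-tumour MCF-10A to IC50 in the tumour line, both from the SRB growth assay described for cytotoxicity.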

[4] = tested on: MCF7; test: Induction of apoptosis in human MCF7 cells assessed as necrotic cells at IC50 concentration after 48 hrs using V-FITC and propidium iodide staining by flow cytometry (reference value: 12.61 +/- 7.50 %); assay type: functional
[5] = tested on: MCF7; test: Induction of apoptosis in human MCF7 cells assessed as early apoptotic cells at IC50 concentration after 24 hrs using V-FITC and propidium iodide staining by flow cytometry relative to control; assay type: functional
[6] = tested on: MCF7; test: Induction of apoptosis in human MCF7 cells assessed as late apoptotic cells at IC50 concentration after 24 hrs using V-FITC and propidium iodide staining by flow cytometry (reference value: 1.11 +/- 0.24 %); assay type: functional
[7] = Cytotoxicity against human MCF10A cells […] by SRB assay; assay type: cell-based; conditions: MCF-10A
[8] = Therapeutic index, ratio of IC50 for human MCF10A cells to IC50 for human MDA-MB-231 cells expressing high level of p53; assay type: cell-based; conditions: MCF10A cells versus MDA-MB-231 cells (high level of p53), read-out: Ratio IC50; in short: as §1
[9] = tested on: MCF7; test: Induction of apoptosis in human MCF7 cells assessed as viable cells at IC50 concentration after 48 hrs using V-FITC and propidium iodide staining by flow cytometry (reference value: 86.26 +/- 7.25 %)
[10] = tested on: MCF7; test: Induction of apoptosis in human MCF7 cells assessed as late apoptotic cells at IC50 concentration after 24 hrs using V-FITC and propidium iodide staining by flow cytometry (reference value: 0.03 +/- 0.01 %); assay type: functional
[11] = tested on: MDA-MB-231; test: Cytotoxicity against human MDA-MB-231 cells expressing high level of p53 […]; assay type: functional, cell-based
[12] = tested on: MCF7; test: Induction of apoptosis in human MCF7 cells assessed as early apoptotic cells at IC50 concentration after 48 hrs using V-FITC and propidium iodide staining by flow cytometry relative to control; assay type: functional
[13] = tested on: MCF7; test: Induction of apoptosis in human MCF7 cells assessed as cell viability at IC50 concentration after 24 hrs using V-FITC and propidium iodide staining by flow cytometry (reference value: 90.42 +/- 0.63 %); assay type: functional
[14] = Cell cycle arrest in human MCF10A cells assessed as accumulation at G0/G1 phase after 48 hrs using propidium iodide staining by flow cytometry (reference value: 65.70 +/- 1.14 %); assay type: ADME, cell-based; conditions: mcf-10a
[15] = tested on: MDA-MB-231; test: Cell cycle arrest in human MDA-MB-231 cells assessed as accumulation at S phase after 48 hrs using propidium iodide staining by flow cytometry (reference value: 26.35 +/- 0.03 %); assay type: functional
[16] = tested on: MDA-MB-231; test: Cell cycle arrest in human MDA-MB-231 cells assessed as accumulation at G2/M phase after 48 hrs using propidium iodide staining by flow cytometry (reference value: 31.59 +/- 0.03 %); assay type: functional
[17] = tested on: MCF7; test: Cell cycle arrest in human MCF7 cells assessed as accumulation at G2/M phase after 48 hrs using propidium iodide staining by flow cytometry (reference value: 1.57 +/- 2.12 %); assay type: functional
[18] = Cell cycle arrest in human MCF10A cells assessed as accumulation at S phase after 48 hrs using propidium iodide staining by flow cytometry (reference value: 21.78 +/- 0.46 %); assay type: ADME, cell-based; conditions: mcf-10a
[19] = Cell cycle arrest in human MCF10A cells assessed as accumulation at G2/M phase after 48 hrs using propidium iodide staining by flow cytometry (reference value: 12.55 +/- 0.68 %); assay type: ADME, cell-based; conditions: mcf-10a
[20] = tested on: MCF7; test: Cell cycle arrest in human MCF7 cells assessed as accumulation at S phase after 48 hrs using propidium iodide staining by flow cytometry (reference value: 8.55 +/- 0.40 %); assay type: functional
[21] = tested on: MCF7; test: Cell cycle arrest in human MCF7 cells assessed as accumulation at G0/G1 phase after 48 hrs using propidium iodide staining by flow cytometry (reference value: 89.88 +/- 1.73 %); assay type: functional
[22] = tested on: MDA-MB-231; test: Cell cycle arrest in human MDA-MB-231 cells assessed as accumulation at G0/G1 phase after 48 hrs using propidium iodide staining by flow cytometry (reference value: 42.06 +/- 0.01 %); assay type: functional

SMILES	IC50 [1] [µM]	Activity [2] [%]	selectivity ratio [3]	Activity [4] [%]	Activity [5] [%]	Activity [6] [%]	IC50 [7] [µM]	selectivity ratio [8]	viability [9] [%]	Activity [10] [%]	IC50 [11] [µM]	Activity [12] [%]	Activity [13] [%]	also measured
Cc1cn(C2CN(S(=O)(=O)c3ccc([N+](=O)[O-])cc3)c3ccccc3CO2)c(=O)[nH]c1=O (stereo not drawn)	39.8													
O=[N+]([O-])c1ccccc1S(=O)(=O)N1CC(n2cnc3c(Cl)nc(Cl)nc32)OCc2ccccc21 (racemic)	0.383	8.33	4	3.43	0.01	2.64	1.53	5.5	74.31	0.01	0.28	19.61	91.65	
O=[N+]([O-])c1ccc(S(=O)(=O)N2CC(n3cnc4c(Br)ncnc43)OCc3ccccc32)cc1 (racemic)	1.23	4.26		10.92	0.01	2.4			51.04	0.01		35.64	95.7	
O=[N+]([O-])c1ccccc1S(=O)(=O)N1CC(n2cnc3c(Br)ncnc32)OCc2ccccc21 (racemic)	3.62	8.04		3.76	0	4.19			67.6	0		24.43	91.95	
Nc1ccccc1S(=O)(=O)N1CC(n2cnc3c(Cl)nc(Cl)nc32)OCc2ccccc21 (racemic)	0.82	17.61	1.85	1.99	0.02	2.77	1.52	3.25	76.34	0.28	0.467	18.89	82.1	
O=S(=O)(c1ccccc1NO)N1CC(n2cnc3c(Cl)nc(Cl)nc32)OCc2ccccc21 (racemic)	1.53	9.11	0.8	5.52	0	4.92	1.23	2.53	70.82	0.11	0.487	18.73	90.86	
c1ccc(Sc2nc(Sc3ccccc3)c3ncn(C4CNc5ccccc5CO4)c3n2)cc1 (racemic)	9.71	12.68		4.98	0	4.52			71.84	0.07		18.64	87.29	
Clc1nc(Sc2ccccc2)c2ncn(C3CNc4ccccc4CO3)c2n1 (racemic)	13.8	7.55		4.01	0.07	3.88			76.3	0.07		15.81	83.09	
COC(CN(c1ccccc1CO)S(=O)(=O)c1ccc([N+](=O)[O-])cc1)n1cnc2c(Cl)nc(Cl)nc21 (racemic)	0.355	4.88	5.25	4.81	0.02	2.17	1.86	4.55	49.71	0.18	0.409	43.3	94.76	
O=[N+]([O-])c1ccccc1S(=O)(=O)N1CC(n2cnc3nc(Cl)nc(Cl)c32)OCc2ccccc21 (racemic)	0.99	4.94	1.27	2.48	0.02	3.8	1.27	4	79.78	0.02	0.318	13.93	95.03	
Cc1cn(C2CS(=O)(=O)c3ccccc3CO2)c(=O)[nH]c1=O (racemic)	12.7													
Cc1cn(C2C[S+]([O-])c3ccccc3CO2)c(=O)[nH]c1=O (racemic)	30.1													
Cc1cn(C2CN(S(=O)(=O)c3ccccc3[N+](=O)[O-])c3ccccc3CO2)c(=O)[nH]c1=O (racemic)	45.2													
O=c1[nH]cc(F)c(=O)[nH]1 [FLUOROURACIL]														Activity [14]: 34.2%; Activity [15]: 35.39%; Activity [16]: 25.63%; Activity [17]: 8.06%; Activity [18]: 55.74%; Activity [19]: 9.56%; Activity [20]: 6.06%; Activity [21]: 87.4%; Activity [22]: 38.98%
CC(=O)O[C@H]1C(=O)[C@@]2(C)[C@H]([C@H](OC(=O)c3ccccc3)[C@]3(O)C[C@H](OC(=O)[C@H](O)[C@@H](NC(=O)c4ccccc4)c4ccccc4)C(C)=C1C3(C)C)[C@]1(OC(C)=O)CO[C@@H]1C[C@@H]2O [PACLITAXEL]														Activity [14]: 36.76%; Activity [15]: 0%; Activity [16]: 0%; Activity [17]: 18.5%; Activity [18]: 39.75%; Activity [19]: 23.5%; Activity [20]: 19.01%; Activity [21]: 62.48%; Activity [22]: 100%
